According to ChEMBL document CHEMBL4382240, “Discovery of novel 2,5-dihydroxyterephthalamide derivatives as multifunctional agents for the treatment of Alzheimer's disease” (Bioorg Med Chem, 2018):
Active and inactive are the calls of the source. No cut-off for these calls is given here.

Columns and labels:
[1] = Metal chelating activity assessed as compound-Fe2+ complex formation at 37.5 uM after 30 mins by UV spectrometry method
Method in brief: (§1)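 Compound and metal salt (CuCl2, ZnCl2, FeSO4 or AlCl3), each 37.5 µM final in methanol, incubated 30 min at room temperature. UV-vis spectra recorded from 200 to 600 nm and compared with the compound alone.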

[2] = Metal chelating activity assessed as mole fraction of compound required to show 1:2 stoichiometry for compound -Cu2+ complex at 37.5 uM after 30 mins by UV spectrometry method
Method in brief: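 Molar-ratio titration in methanol: compound fixed at 37.5 µM final, CuCl2 varied from 3.75 to 150 µM final. Spectra corrected by subtracting CuCl2 and compound alone. Absorbance at 274 nm plotted against mole fraction; stoichiometry taken from where the straight lines intersect.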

[3] = target: T1, Acetylcholinesterase (Rattus norvegicus, UniProt P37136); assay: Inhibition of rat cortex AChE using acetylthiocholine iodide as substrate after 15 mins by Ellman's method
T1 sequence (P37136 whole entry): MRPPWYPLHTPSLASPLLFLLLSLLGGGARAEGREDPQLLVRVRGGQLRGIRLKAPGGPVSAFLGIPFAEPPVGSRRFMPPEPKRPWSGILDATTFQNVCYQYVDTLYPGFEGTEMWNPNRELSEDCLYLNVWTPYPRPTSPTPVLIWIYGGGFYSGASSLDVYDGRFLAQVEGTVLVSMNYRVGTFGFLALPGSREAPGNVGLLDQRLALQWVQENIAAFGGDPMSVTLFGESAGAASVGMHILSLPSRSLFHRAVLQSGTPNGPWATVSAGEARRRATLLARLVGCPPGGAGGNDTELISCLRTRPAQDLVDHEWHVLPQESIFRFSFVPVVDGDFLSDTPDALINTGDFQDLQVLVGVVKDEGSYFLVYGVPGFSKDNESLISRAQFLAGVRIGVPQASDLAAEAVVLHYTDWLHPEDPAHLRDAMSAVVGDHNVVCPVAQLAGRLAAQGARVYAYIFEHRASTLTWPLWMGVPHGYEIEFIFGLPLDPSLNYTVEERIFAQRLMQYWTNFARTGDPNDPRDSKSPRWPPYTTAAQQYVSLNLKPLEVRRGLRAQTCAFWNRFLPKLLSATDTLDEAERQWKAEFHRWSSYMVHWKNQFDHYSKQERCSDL

[4] = target: T2, Amyloid-beta precursor protein (Homo sapiens, UniProt P05067); assay: Inhibition of human amyloid beta (1 to 42) self-induced aggregation at 25 uM after 24 hrs by Thioflavin T based fluorometric assay relative to control
T2 sequence (P05067 whole entry): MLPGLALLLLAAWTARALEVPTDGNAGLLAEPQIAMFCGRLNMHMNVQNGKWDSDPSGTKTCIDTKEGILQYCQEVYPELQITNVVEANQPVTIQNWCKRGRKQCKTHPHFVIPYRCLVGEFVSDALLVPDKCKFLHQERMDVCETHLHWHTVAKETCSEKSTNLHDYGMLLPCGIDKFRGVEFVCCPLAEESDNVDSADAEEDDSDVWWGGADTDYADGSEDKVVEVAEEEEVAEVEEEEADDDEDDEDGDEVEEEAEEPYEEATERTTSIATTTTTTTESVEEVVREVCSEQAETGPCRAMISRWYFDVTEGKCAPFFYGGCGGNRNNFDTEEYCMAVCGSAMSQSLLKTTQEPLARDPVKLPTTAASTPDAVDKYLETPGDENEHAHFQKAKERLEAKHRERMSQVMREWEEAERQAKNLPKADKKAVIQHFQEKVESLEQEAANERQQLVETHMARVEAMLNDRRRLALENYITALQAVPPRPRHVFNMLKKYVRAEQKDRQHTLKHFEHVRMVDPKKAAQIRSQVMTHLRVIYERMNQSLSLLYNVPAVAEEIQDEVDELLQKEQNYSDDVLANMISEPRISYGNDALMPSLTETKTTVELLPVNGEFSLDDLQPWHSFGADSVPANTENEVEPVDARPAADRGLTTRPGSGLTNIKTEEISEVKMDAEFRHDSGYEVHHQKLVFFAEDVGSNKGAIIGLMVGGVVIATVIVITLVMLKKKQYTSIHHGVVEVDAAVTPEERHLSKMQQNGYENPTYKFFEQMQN
Method in brief: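 Aβ1-42 (25 µM final) incubated with compound (25 µM final) in 50 mM phosphate buffer, pH 7.4, for 24 h at 37 °C under a sealing film. ThT (5 µM) in 50 mM glycine-NaOH, pH 8.5, then added and fluorescence measured. Triplicate; mean ± SD of three independent experiments.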

[5] = target: Acetylcholinesterase (Electrophorus electricus, UniProt O42275); assay: Inhibition of electric eel AChE using acetylthiocholine iodide as substrate after 15 mins by Ellman's method
Sequence of Acetylcholinesterase (Electrophorus electricus, UniProt O42275) (O42275 whole entry): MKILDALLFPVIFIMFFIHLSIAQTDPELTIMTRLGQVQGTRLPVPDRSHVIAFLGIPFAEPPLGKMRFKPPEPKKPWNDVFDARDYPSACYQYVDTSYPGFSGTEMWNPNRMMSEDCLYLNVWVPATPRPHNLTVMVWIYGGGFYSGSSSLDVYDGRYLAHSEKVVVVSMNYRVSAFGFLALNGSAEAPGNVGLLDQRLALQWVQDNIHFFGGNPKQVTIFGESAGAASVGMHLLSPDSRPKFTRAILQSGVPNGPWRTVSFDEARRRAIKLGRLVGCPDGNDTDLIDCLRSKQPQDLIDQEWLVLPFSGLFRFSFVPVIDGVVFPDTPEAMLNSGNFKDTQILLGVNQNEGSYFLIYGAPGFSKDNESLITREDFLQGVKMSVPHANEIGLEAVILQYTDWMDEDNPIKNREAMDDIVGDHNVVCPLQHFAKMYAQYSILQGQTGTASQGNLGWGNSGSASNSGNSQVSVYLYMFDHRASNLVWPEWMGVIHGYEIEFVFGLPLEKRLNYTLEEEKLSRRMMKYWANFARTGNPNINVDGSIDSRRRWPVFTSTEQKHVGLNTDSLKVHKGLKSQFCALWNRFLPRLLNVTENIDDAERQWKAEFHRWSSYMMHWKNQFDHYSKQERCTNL

[6] = Effect on NO release in […] cells up to 10 uM after 24 hrs by Griess reagent based assay; format: ADME, cell-based
Method in brief: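 BV-2 cells in DMEM treated with compound alone, without LPS, up to 10 µM. Nitrite in culture supernatant measured by Griess reagent (A540) against a NaNO2 standard curve. Mean ± SD of three independent experiments.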

[7] = Effect on TNFalpha release in […] cells up to 10 uM after 24 hrs by ELISA; format: ADME, cell-based
Method in brief: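 BV-2 cells exposed to compound up to 10 µM with no added LPS. TNF-α in the medium measured by ELISA. Mean ± SD of three independent experiments.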

[8] = Cytotoxicity against […] cells assessed as decrease in cell viability up to 10 uM preincubated for 30 mins followed by LPS stimulation and measured after 24 hrs by MTT assay; format: cell-based
Method in brief: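 BV-2 cells grown 24 h, then treated with compound (0.5, 2.5, 10.0 µM) for 30 min, with or without LPS (1.0 µg/mL), for a further 24 h. MTT (5 mg/mL) added for 4 h, formazan dissolved in DMSO, A490 read. Viability given as percent of untreated cells. Triplicate wells; three independent experiments.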

[9] = organism: Homo sapiens; assay: Anti-inflammatory activity in […] cells assessed as inhibition of LPS-stimulated NO release preincubated for 30 mins followed by LPS stimulation and measured after 24 hrs by Griess reagent based assay; format: functional, cell-based
[10] = organism: Homo sapiens; assay: Anti-inflammatory activity in […] cells assessed as inhibition of LPS-stimulated TNFalpha release preincubated for 30 mins followed by LPS stimulation and measured after 24 hrs by ELISA; format: functional, cell-based
Method in brief: (§2)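 Confluent BV-2 cells in DMEM preincubated 30 min with compound, tested over 0.5–10 µM, then stimulated with LPS (1.0 µg/mL) for 24 h. Released TNF-α measured by ELISA following kit instructions. Triplicate wells; mean ± SD of three independent experiments.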

[11] = Anti-inflammatory activity in […] cells assessed as inhibition of LPS-stimulated TNFalpha release at 2.5 uM preincubated for 30 mins followed by LPS stimulation and measured after 24 hrs by ELISA relative to control; format: functional; details: BV-2; method in brief: as §2
[12] = Metal chelating activity assessed as compound-Cu2+ complex formation at 37.5 uM after 30 mins by UV spectrometry method; method in brief: as §1
[13] = Disaggregation of Cu2+ induced preformed fibrils of human amyloid beta (1 to 42) at 25 uM after 24 hrs by Thioflavin T based fluorometric assay relative to control
Method in brief: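 Aβ1-42 (25 µM) with Cu2+ (25 µM) in HEPES buffer pre-aggregated 24 h at 37 °C. Compound (25 µM) then added for a further 24 h at 37 °C. Fibril content measured by ThT fluorescence (glycine-NaOH, pH 8.5). Triplicate; three independent experiments.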

[14] = target: T2, Amyloid-beta precursor protein; assay: Disaggregation of self-induced preformed fibrils of human amyloid beta (1 to 42) at 25 uM after 24 hrs by Thioflavin T based fluorometric assay relative to control
Method in brief: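 Aβ1-42 diluted in HEPES buffer (20 mM, pH 6.6, 150 mM NaCl) and pre-aggregated 24 h at 37 °C. Compound (25 µM) then added for another 24 h at 37 °C on a sealed plate. Remaining fibrils read by ThT fluorescence in glycine-NaOH, pH 8.5. Triplicate; three independent experiments.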

[15] = Inhibition of Cu2+ induced human amyloid beta (1 to 42) aggregation at 25 uM after 24 hrs by Thioflavin T based fluorometric assay relative to control
Method in brief: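 Aβ1-42 (25 µM) and Cu2+ (25 µM) in HEPES buffer (20 mM, pH 6.6, 150 mM NaCl), with or without compound (25 µM final), incubated 24 h at 37 °C. ThT (5 µM) in glycine-NaOH, pH 8.5, added and fluorescence read. Triplicate; three independent experiments.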

**Q.** For `CCN(CCCCNC(=O)c1cc(O)c(C(=O)NCCCCN(CC)Cc2ccccc2OC)cc1O)Cc1ccccc1OC`, which Activity [1] is on record?
**A.** Active

**Q.** What about the Activity [2] of the same compound?
**A.** 1.9 molar ratio

**Q.** What about the IC50 [3] of the same compound?
**A.** 560 nM

**Q.** What about the inhibition [4] of the same compound?
**A.** 96.2%

**Q.** And the IC50 [5]?
**A.** 5120 nM

**Q.** What about the Activity [6] of the same compound?
**A.** Non-Toxic

**Q.** What about the Activity [7] of the same compound?
**A.** Non-Toxic

**Q.** And the Activity [8]?
**A.** Non-Toxic

**Q.** And the inhibition [9]?
**A.** Dose-dependent effect

**Q.** What about the inhibition [10] of the same compound?
**A.** Dose-dependent effect

**Q.** What about the inhibition at 2.5 µM [11] of the same compound?
**A.** 37.1%

**Q.** What about the Activity [12] of the same compound?
**A.** Active

**Q.** What about the Activity [13] of the same compound?
**A.** 77.2%

**Q.** And the Activity [14]?
**A.** 75.2%

**Q.** What about the inhibition [15] of the same compound?
**A.** 71.7%
